Data taken from ChEMBL document CHEMBL5226368, “1H NMR-Based Biochemometric Analysis of Morus alba Extracts toward a Multipotent Herbal Anti-Infective” (J Nat Prod, 2023).
Calls of active or inactive are those of the source.

How the values were obtained:
Type in all cases: functional, organism-based
Conditions in all cases: dose 1-10 µM
[1] = system: Influenza A virus; experiment: Antiviral activity against oseltamivir resistant Influenza A virus A/1690/19 (H1N1) infected in MDCK cells assessed as reduction in plaque number at 1 to 10 uM pre-infected with cell for 1 hrs followed by compound addition and measured after 72 hrs by plaque reduction assay
Procedure, shortened: (§1)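 Confluent MDCK monolayers were inoculated at 37 °C for 1 h with virus suspension, either alone or with serial half-log sample dilutions (1, 3.16, 10), in duplicate. The inoculum was aspirated and replaced with serum-free test medium containing 2 µg/mL trypsin, 0.4% agar and the same sample concentrations. Plaques were counted and IC50 was derived by a four-parameter logistic fit (n = 3).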

[2] = system: Influenza A virus; experiment: Antiviral activity against oseltamivir resistant Influenza A virus A/1519/19 (H1N1) infected in MDCK cells assessed as reduction in plaque number at 1 to 10 uM pre-infected with cell for 1 hrs followed by compound addition and measured after 72 hrs by plaque reduction assay; procedure, shortened: as §1
[3] = system: Influenza A virus; experiment: Antiviral activity against oseltamivir resistant Influenza A virus A/2588/19 (H3N2) infected in MDCK cells assessed as reduction in plaque number at 1 to 10 uM pre-infected with cell for 1 hrs followed by compound addition and measured after 72 hrs by plaque reduction assay; procedure, shortened: as §1
[4] = system: Influenza B virus; experiment: Antiviral activity against oseltamivir resistant Influenza B virus B/2791/18 (Victoria) infected in MDCK cells assessed as reduction in plaque number at 1 to 10 uM pre-infected with cell for 1 hrs followed by compound addition and measured after 72 hrs by plaque reduction assay; procedure, shortened: as §1
[5] = system: Influenza B virus; experiment: Antiviral activity against oseltamivir resistant Influenza B virus B/3449/18 (Yamagata) infected in MDCK cells assessed as reduction in plaque number at 1 to 10 uM pre-infected with cell for 1 hrs followed by compound addition and measured after 72 hrs by plaque reduction assay; procedure, shortened: as §1

Measured: Activity

CC(C)=CCCC1=C[C@H](c2c(O)cc3c(c2O)C(=O)C[C@@H](c2ccc(O)cc2O)O3)[C@@H](C(=O)c2ccc(O)cc2O)[C@H](c2ccc(O)cc2O)C1
active: all assays above

CC(C)=CC[C@]12Oc3cc(O)c([C@H]4C=C(C)C[C@H](c5ccc(O)cc5O)[C@H]4C(=O)c4ccc(O)cc4O)c(O)c3C(=O)[C@@]1(O)Oc1cc(O)ccc12 [SANGGENON C]
active: all assays above
